The values that follow come from ChEMBL document CHEMBL1154181 (J Med Chem, 2009).

Assay [1] deals with Mus musculus. The experiment in a line: Antinociceptive activity against thermal nociception in po dosed CD1 mouse assessed as latency period to elicit jumping or hind paw licking at 1 mg/kg, po measured after 15 to 90 mins postdose by hot plate method in presence of 0.1 to 1 mg/kg, ip alpha-1-adrenergic receptor antagonist prazosin administered 15 mins before compound infusion. Type of assay: functional. In a few lines:
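Male CD-1 mice given prazosin ip (0.1 or 1 mg/kg) 15 min before oral dosing at 1 mg/kg. Tail flick: radiant heat 3–4 cm from the tail tip, cut-off 15 s. Hot plate: 48.5 °C, cut-off 60 s. Baseline is the mean of three readings 15 min apart. Latency followed over time and expressed as %MPE.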
A general note: In hot-plate and tail-flick tests a longer latency is read as antinociception.

For assay [2], the system named is Mus musculus. Put plainly: Ratio of compound ED50 to morphine ED50 for antinociceptive activity against radiant heat-induced nociception in icv dosed CD1 mouse. Type of assay: functional. In outline:
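Male CD-1 mice (25–30 g) given the compound or morphine hydrochloride into the right lateral ventricle. Tail flick used radiant heat focused 3–4 cm from the tail tip, with a 15 s cutoff, and latency was read at 15–120 min. %MPE was made quantal at peak time. ED50 came from at least four groups of six mice, and both ED50s were obtained the same way.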

In assay [3] the test system is Mus musculus. Put plainly: Ratio of morphine ED50 to compound ED50 for antinociceptive activity against thermal nociception in po dosed CD1 mouse. Type of assay: functional. In outline: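 Compound and morphine were dosed po in male CD-1 mice. Hot plate was held at 48.5 ± 0.1 °C, scored as paw lick, jerk or jump, with a 60 s cutoff, read at 15–90 min. Tail flick used radiant heat with a 15 s cutoff. Baseline was the mean of three readings. Peak-time %MPE was made quantal, and ED50 came from at least four groups of six mice.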

Assay [4] addresses T1, Alpha-1A adrenergic receptor (Rattus norvegicus) (UniProt P43140).
T1 sequence (whole entry): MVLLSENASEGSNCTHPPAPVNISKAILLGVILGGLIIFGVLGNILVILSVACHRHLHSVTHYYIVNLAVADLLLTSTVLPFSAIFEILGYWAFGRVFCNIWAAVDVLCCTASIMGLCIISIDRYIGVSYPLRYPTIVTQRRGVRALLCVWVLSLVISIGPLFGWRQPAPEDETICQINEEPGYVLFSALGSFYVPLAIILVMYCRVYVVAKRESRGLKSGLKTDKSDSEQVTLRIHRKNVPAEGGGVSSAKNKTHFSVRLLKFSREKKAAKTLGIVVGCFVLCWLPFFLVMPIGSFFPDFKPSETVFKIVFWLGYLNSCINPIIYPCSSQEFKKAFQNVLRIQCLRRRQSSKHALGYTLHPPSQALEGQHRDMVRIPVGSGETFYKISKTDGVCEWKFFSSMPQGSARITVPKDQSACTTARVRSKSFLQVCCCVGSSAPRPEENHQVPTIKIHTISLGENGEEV
Put plainly: Inhibition of [3H]prazosin binding to adrenergic alpha1A receptor in Wistar rat submaxillary gland at 10 uM after 60 mins. In a few lines:
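Wistar rat submaxillary gland membranes with 0.25 nM [3H]-prazosin. Nonspecific binding defined by 10 μM phentolamine. Buffer 50 mM Tris-HCl pH 7.4, 0.5 mM EDTA. Incubated 60 min at 25 °C, then filtered and counted. Duplicate; 1% DMSO final.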

Assay [5] has as its system Mus musculus. The experiment in a line: Antinociceptive activity against radiant heat-induced nociception in icv dosed CD1 mouse assessed as increase in tail withdrawal latency measured after 15 to 120 mins postdose by tail flick test. Type of assay: functional. In outline:
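Male CD-1 mice anesthetized with ketamine-xylazine (80 + 10 mg/kg ip). Dosed into the right lateral ventricle (+2 mm ML, −0.3 mm AP to bregma, 2 mm depth). Tail flick with radiant heat, cut-off 15 s. Latency read at 15–120 min as %MPE.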

The test system of assay [6] is Mus musculus. The experiment in a line: Antinociceptive activity against radiant heat-induced nociception in po dosed CD1 mouse assessed as increase in tail withdrawal latency measured after 15 to 120 mins postdose by tail flick test. Type of assay: functional. In a few lines: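 Male CD-1 mice, 25–30 g; oral dosing. Radiant heat focused 3–4 cm from tail tip of hand-restrained mice; tail withdrawal latency recorded, cutoff 15 s at 15 V. Baseline = mean of three readings 15 min apart; latency at 15–120 min.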

Assay [7] concerns Mus musculus. Put plainly: Antinociceptive activity against radiant heat-induced nociception in po dosed CD1 mouse assessed as increase in tail withdrawal latency measured after 15 to 120 mins postdose by tail flick test in presence of 50 mg/kg, ip GABAB receptor antagonist CGP-35348 administered 30 mins before compound infusion. Type of assay: functional. In a few lines: (§1)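 Antagonist given ip 30 min before oral dosing (naloxone 1, mecamylamine 2, yohimbine 2, CGP 35348 50 mg/kg). Tail flick with radiant heat at the tail tip, cut-off 15 s; latencies at 15–120 min converted to %MPE. Peak-time quantal response (≥50% MPE); ED50 from at least four groups of six male CD-1 mice.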

Assay [8] deals with Mus musculus. Put plainly: Antinociceptive activity against radiant heat-induced nociception in po dosed CD1 mouse assessed as increase in tail withdrawal latency measured after 15 to 120 mins postdose by tail flick test in presence of 2 mg/kg, ip alpha-2-adrenergic receptor antagonist yohimbine hydrochloride administered 30 mins before compound infusion. Type of assay: functional. In a few lines: as §1

The subject of assay [9] is Mus musculus. Put plainly: Antinociceptive activity against thermal nociception in po dosed CD1 mouse assessed as increase in latency period to elicit jumping or hind paw licking measured after 15 to 90 mins postdose by hot plate method. Type of assay: functional.
In assay [10] the test system is Mus musculus. Put plainly: Antinociceptive activity against thermal nociception in po dosed CD1 mouse assessed as increase in latency period to elicit jumping or hind paw licking measured after 15 to 90 mins postdose by hot plate method in presence of 50 mg/kg, ip GABAB receptor antagonist CGP 35348 administered 30 mins before compound infusion. Type of assay: functional. In a few lines: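 Antagonist given ip 30 min before oral dosing (naloxone 1, mecamylamine 2, yohimbine 2, CGP 35348 50 mg/kg). Hot plate at 48.5 ± 0.1 °C inside a cylinder, cut-off 60 s; latencies at 15–90 min as %MPE. Peak-time quantal response (≥50% MPE); ED50 from at least four groups of six male CD-1 mice.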

Assay [11] deals with Mus musculus. Put plainly: Antinociceptive activity against radiant heat-induced nociception in CD1 mouse assessed as tail withdrawal latency at 1 mg/kg, po measured after 15 to 120 mins postdose by tail flick test. Type of assay: functional. In outline:
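Male CD-1 mice (25–30 g), dosed orally at 1 mg/kg. Tail flick: radiant heat focused 3–4 cm from the tail tip, cut-off 15 s at 15 V. Hot plate: 48.5 ± 0.1 °C, licking, paw jerk or jump, cut-off 60 s. Baseline is the mean of three readings 15 min apart. Latency followed to 120 min (tail) or 90 min (plate); data as %MPE.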

For the compound `C=Cc1c(C)nn(CCCN2CCN(c3ccc(C)cc3)CC2)c(=O)c1N`, the results for the Activity in assay [1] and in [11] were 120 min and 30 min, respectively. Further, the “Ratio ED50” value in assay [2] is 3; in assay [3], 4. Also, the Emax (usually the size of the effect at its maximum, as opposed to the concentration needed) in assay [4] was 101%. Also, the ED50 in assay [5] was determined as 3.5 µg; in assay [6], 0.8 mg/kg; in assay [7], 0.5 mg/kg; in assay [8], 6.1 mg/kg; in assay [9] it was 0.5 mg/kg; in assay [10] it was 0.6 mg/kg.
